In ChEMBL document CHEMBL1140496, “Discovery of N-phenyl nicotinamides as potent inhibitors of Kdr” (Bioorg Med Chem Lett, 2007):

Columns and labels:
[1] = target: T1, Vascular endothelial growth factor receptor 2 (Homo sapiens, UniProt P35968); assay: Inhibition of unphosphorylated-Kdr after 30 mins
HUVEC [2] = assay: Antiproliferative activity against VEGF-driven HUVEC; type: functional, cell-based; conditions: Homo sapiens
HUVEC [3] = assay: Antiproliferative activity against bFGF-driven HUVEC; type: functional, cell-based; conditions: Homo sapiens
[4] = Bioavailability in rat at 100 mg/kg; type: ADME, organism-based; conditions: in vivo
[5] = Clearance in rat at 100 mg/kg; type: ADME, organism-based; design: dose 100 mg/kg; conditions: in vivo
[6] = AUC in rat at 100 mg/kg; type: ADME, organism-based; design: dose 100 mg/kg; conditions: plasma
A-431 = assay: Antitumor activity in A431 cells xenografted po dosed nude mouse assessed as delay in disease progression administered twice daily; type: functional, organism-based; conditions: Homo sapiens
In short: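 Nude mice bearing A431 human […] epidermoid carcinoma xenografts received oral doses twice daily at 37.5, 75 or 150 mg/kg, against vehicle. Tumor size (cubic mm) was followed from about day 5 to day 23, with percent body weight also tracked. Groups were compared by p-values.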

[7] = target: T1, Vascular endothelial growth factor receptor 2; assay: Inhibition of phosphorylated-Kdr after 30 mins

T1 sequence (P35968 whole entry): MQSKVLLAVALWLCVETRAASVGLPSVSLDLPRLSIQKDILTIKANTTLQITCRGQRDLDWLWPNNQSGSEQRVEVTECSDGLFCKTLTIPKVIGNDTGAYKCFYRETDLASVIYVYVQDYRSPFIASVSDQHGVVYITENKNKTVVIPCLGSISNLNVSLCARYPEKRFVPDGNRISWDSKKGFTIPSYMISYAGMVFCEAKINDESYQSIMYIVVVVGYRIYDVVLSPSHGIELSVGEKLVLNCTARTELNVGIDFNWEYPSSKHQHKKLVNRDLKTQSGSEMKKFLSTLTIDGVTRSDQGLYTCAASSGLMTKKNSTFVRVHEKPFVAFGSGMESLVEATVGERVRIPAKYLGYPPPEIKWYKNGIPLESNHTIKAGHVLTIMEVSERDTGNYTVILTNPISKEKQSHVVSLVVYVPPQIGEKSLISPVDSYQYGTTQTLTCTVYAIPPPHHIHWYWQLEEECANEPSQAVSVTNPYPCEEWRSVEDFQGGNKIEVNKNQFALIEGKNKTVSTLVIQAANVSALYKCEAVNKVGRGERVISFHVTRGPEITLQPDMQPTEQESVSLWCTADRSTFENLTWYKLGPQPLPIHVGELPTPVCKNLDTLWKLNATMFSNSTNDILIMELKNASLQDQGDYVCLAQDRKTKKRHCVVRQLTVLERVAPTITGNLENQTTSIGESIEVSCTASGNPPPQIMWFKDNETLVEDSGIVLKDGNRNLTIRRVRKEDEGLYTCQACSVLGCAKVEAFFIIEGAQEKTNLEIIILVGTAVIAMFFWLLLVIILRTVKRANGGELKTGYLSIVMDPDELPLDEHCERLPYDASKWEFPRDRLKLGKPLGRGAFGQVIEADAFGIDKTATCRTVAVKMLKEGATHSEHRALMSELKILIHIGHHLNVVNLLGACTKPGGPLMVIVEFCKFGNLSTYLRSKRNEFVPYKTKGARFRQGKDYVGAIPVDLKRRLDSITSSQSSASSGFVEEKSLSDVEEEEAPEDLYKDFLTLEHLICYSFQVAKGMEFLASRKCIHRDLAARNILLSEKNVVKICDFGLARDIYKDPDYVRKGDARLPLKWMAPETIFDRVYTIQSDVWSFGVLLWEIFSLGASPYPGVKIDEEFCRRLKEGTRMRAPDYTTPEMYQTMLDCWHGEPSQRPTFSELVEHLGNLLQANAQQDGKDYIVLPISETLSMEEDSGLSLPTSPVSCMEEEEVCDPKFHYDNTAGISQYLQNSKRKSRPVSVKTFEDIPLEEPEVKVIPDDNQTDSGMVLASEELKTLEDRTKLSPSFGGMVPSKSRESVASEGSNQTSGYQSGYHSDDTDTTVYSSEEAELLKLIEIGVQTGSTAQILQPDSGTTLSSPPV

| SMILES | Ki [7] [nM] | further results |
| --- | --- | --- |
| O=C(Nc1ccc(Cl)cc1)c1cccnc1NCc1ccncc1 |  | Ki [1]: 8 nM; IC50 (HUVEC [2]): 8 nM; IC50 (HUVEC [3]): > 1000 nM; bioavailability [4]: 45%; clearance [5]: 73.3 mL/min/kg; AUC [6]: 20000 ng·h/mL; Activity (A-431): Dose-dependent effect |
| O=C(Nc1ccc(C(F)(F)F)cc1)c1cccnc1NCc1ccncc1 | 9 |  |
| CN1CCN(c2ccc(NC(=O)c3cccnc3NCc3ccncc3)cc2)CC1 | > 6660 |  |
| CC(O)c1cccc(NC(=O)c2cccnc2NCc2ccncc2)c1 (configuration not stated) | > 6660 |  |
| O=C(Nc1ccc(Cl)cc1)c1ncccc1NCc1ccncc1 | > 10000 |  |
| O=C(Nc1cccc(Cl)c1)c1cccnc1NCc1ccncc1 | 2 | IC50 (HUVEC [2]): 40 nM; IC50 (HUVEC [3]): > 1000 nM |
| O=C(Nc1ccc(Oc2ccccc2)cc1)c1cccnc1Nc1csc2ccccc12 | > 20000 |  |
| O=C(Nc1ccc(OC(F)(F)F)cc1)c1cccnc1NCc1ccncc1 | 23 |  |
| O=C(Nc1ccc(Oc2ccccc2)cc1)c1cccnc1NCc1ccc(F)cc1 | 135 |  |
| O=C(Nc1ccc(Oc2ccccc2)cc1)c1cccnc1NCc1ccc2c(c1)OCO2 | 38 |  |
| O=C(Nc1ccc(Cl)cc1)c1sccc1NCc1ccncc1 |  | Ki [1]: 120 nM |
| CCOC(=O)c1coc(-c2cccc(NC(=O)c3cccnc3NCc3ccncc3)c2)c1 | 29 |  |
| Cc1ccc(C(=O)Nc2ccc(Cl)cc2)c(NCc2ccncc2)n1 |  | Ki [1]: > 10000 nM |
| O=C(Nc1ccc(Cl)cc1)c1cc(Br)cnc1NCc1ccncc1 | 490 |  |

Continued, in another order:

| Ki [7] [nM] | SMILES | further results |
| --- | --- | --- |
| 70 | O=C(Nc1ccc(Oc2ccccc2)cc1)c1cccnc1Nc1ccc2cn[nH]c2c1 |  |
| 2 | O=C(Nc1ccc(C2CCCCC2)cc1)c1cccnc1NCc1ccncc1 |  |
| 140 | O=C(Nc1ccc(Cl)cc1)c1cncnc1NCc1ccncc1 |  |
| 17 | O=C(Nc1ccc(Cl)c(Cl)c1)c1cccnc1NCc1ccncc1 |  |
| > 20000 | O=C(Nc1ccccc1Oc1ccccc1)c1cccnc1NCc1ccncc1 |  |
| 4 | O=C(Nc1ccc(Cl)c(C(F)(F)F)c1)c1cccnc1NCc1ccncc1 |  |
| > 10000 | O=C(Nc1ccc(Cl)cc1)C1CCCCC1NCc1ccncc1 (configuration not stated) |  |
| 8 | O=C(Nc1cc(C(F)(F)F)cc(C(F)(F)F)c1)c1cccnc1NCc1ccncc1 |  |
| 106 | CCc1cccc(NC(=O)c2cccnc2NCc2ccncc2)c1 |  |
| 15 | O=C(Nc1ccc(Cl)cc1)c1ccccc1NCc1ccncc1 |  |
